For series [1], the system named is Rattus norvegicus. The series is described as follows: Terminal elimination half life in female Crl:CD(SD) rat at 50 mg/kg, po using [14C]labeled compound. The format is ADME, organism-based. The settings on record: in vivo. The method, boiled down:
(§1)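 Single-dose PK: i.v. and oral dosing in Crl:CD(SD) rats and beagle dogs, plus a pilot oral nasogastric study in Cynomolgus monkeys using a Type IV lipid formulation. Rat i.v. vehicle was 80% cosolvent. Monkeys were fasted from 2 h before until 2 h after dosing, n=3 per sex. Rats also received [14C]-labelled compound orally at 50 mg/kg, with total radioactivity followed. Parameters are means; monkey values are medians.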

Series [2] can be described thus: Tmax in male beagle dog at 0.5 mg/kg, iv administered as infusion. The class given is ADME, organism-based, Canis lupus familiaris. The settings on record: in vivo. The method, boiled down: as §1
The test system of series [3] is Rattus norvegicus. The series is described as follows: Anxiolytic activity in ip dosed Wistar rat assessed as increase in water drinking time during punished period administered as suspension by Vogel punished drinking conflict test. The format is functional. As to conditions: read-out: MED. The method, boiled down: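 Vogel punished-drinking test in rats, single i.p. or p.o. dose as suspension in 5% Tween 80; plasma sampled ~45 min after i.p. or ~75 min after p.o. dosing.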

A short description of series [4]: Plasma concentration in Wistar rat at 0.5 mg/kg, po after 75 mins. The class given is ADME, organism-based. The method, boiled down: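 Plasma levels taken right after the Vogel test (~75 min after oral dose) following single oral doses in lipid-based formulations; data pooled from four experiments; mean±SD.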
Series [5] deals with Cytochrome P450 2D6 (Homo sapiens, UniProt P10635). The series is described as follows: Inhibition of CYP2D6 in human liver microsomes. The class given is ADME. (Liver microsomes are vesicles of endoplasmic reticulum, rich in cytochrome P450 enzymes.)
Cytochrome P450 2D6, sequence (P10635 whole entry, the tested form may be a part): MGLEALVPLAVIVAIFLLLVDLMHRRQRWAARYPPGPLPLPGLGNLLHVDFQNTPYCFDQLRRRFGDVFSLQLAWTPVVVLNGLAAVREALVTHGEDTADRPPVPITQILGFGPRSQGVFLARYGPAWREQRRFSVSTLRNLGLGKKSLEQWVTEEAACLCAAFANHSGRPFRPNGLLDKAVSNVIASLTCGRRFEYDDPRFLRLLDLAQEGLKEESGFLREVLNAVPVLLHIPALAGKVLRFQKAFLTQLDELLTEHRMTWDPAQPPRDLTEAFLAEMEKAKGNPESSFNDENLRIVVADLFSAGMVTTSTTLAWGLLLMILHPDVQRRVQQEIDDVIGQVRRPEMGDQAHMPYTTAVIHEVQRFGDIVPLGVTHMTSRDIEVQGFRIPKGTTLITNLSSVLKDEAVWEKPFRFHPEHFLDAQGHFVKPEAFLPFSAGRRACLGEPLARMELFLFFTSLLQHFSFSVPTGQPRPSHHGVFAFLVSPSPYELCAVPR
Series [6] in a line: Clearance in female beagle dog at 0.5 mg/kg, iv administered as infusion. The class given is ADME, organism-based, Canis lupus familiaris. As to conditions: in vivo.
The nature of series [7]: AUC(0 to 8 hrs) in fasted male cynomolgus monkey at 9 mg/kg, po administered as single dose. The format is ADME, organism-based, Macaca fascicularis. Set-up: dose 9 mg/kg, time < 6 hr, route oral. The settings on record: in vivo.

Usually Tmax stands for the time from dosing to the highest level. As a reminder, the IC50 is the concentration at which inhibition is half-maximal. As a reminder, the clearance is a measure of how efficiently the substance is removed, as volume per time. Broadly, the AUC(0-t) is the area under the concentration-time curve up to a stated or last time point.

As to `N#Cc1cccc(S(=O)(=O)c2cnc3cc(F)ccc3c2-c2ccc(Cl)cc2)c1`, the “beta t1/2” value in series [1] was 480 min. Further, the time to peak (Tmax) in series [2] is 30 min. Further, in series [3], the minimal effective dose was 3 mg/kg. In series [4], this molecule returned a concentration at 1.25 h of 34.8 nM. The half-maximal inhibitory concentration (IC50) in series [5] is > 10 µM. In series [6], the clearance is 9.22 mL/min/kg. The molecule also gave an area under the curve AUC(0-t) at 6 h in series [7] of 0.132 µM·h.

The values are drawn from ChEMBL document CHEMBL4007421, “Discovery and Preclinical Characterization of 3-((4-(4-Chlorophenyl)-7-fluoroquinoline-3-yl)sulfonyl)benzonitrile, a Novel Non-acetylenic Metabotropic Glutamate Receptor 5 (mGluR5) Negative Allosteric Modulator for Psychiatric Indications” (J Med Chem, 2017).
